From ChEMBL document CHEMBL4513216, “Probing the Open Global Health Chemical Diversity Library for Multistage-Active Starting Points for Next-Generation Antimalarials” (ACS Infect Dis, 2020)

Test: Toxicity liver stage against HepG2, at 10uM
Assay type: cell-based
Parameters: test concentration 10 uM, cell line HepG2-A16-CD81EGFP
Settings: human, HepG2-A16-CD81EGFP cells; read-out: INHIBITION
Procedure, shortened: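 Uninfected HepG2-A16-CD81EGFP cells, 3 × 10^3 per well, 1536-well, plated on prespotted compound at 10 μM final, parasite-free screening media added to match infected plates; puromycin 10 μM positive, DMSO 0.5% negative; run in parallel with 48 h PbLuc assay at 37 °C, 5% CO2; viability by CellTiter-Glo luminescence, normalized to controls.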

Row | Structure (SMILES) | cytotoxicity at 10 µM [%]
1 | Cc1nn(CCC#N)c(C)c1[C@@H]1C=C[C@@H](NCc2ccc(F)cc2)C1 | 2
2 | CC(C)Nc1nc(C(=O)Nc2ccccn2)cs1 | 5.15
3 | COc1ccc(-c2cc(C(=O)Nc3nc[nH]n3)[nH]n2)cc1 | -12.1
4 | Cn1cccc1CN(C(=O)CC(CC(=O)O)c1cccs1)C1CC1 (configuration not stated) | 2.27
5 | O=C(c1ccnnc1)N1CC2(CCN(c3ncccn3)C2)C1 | 5.62
6 | O=C(c1ccoc1)N1C[C@@H]2CN(c3ncccn3)C[C@@H]2C1 | -5.3
7 | Cc1ccccc1C(=O)N1CC(C(=O)NCC2CC2)C2(CCOCC2)C1 (configuration not stated) | 3.54
8 | O=C1NCC[C@]12CN(Cc1ccsc1)C[C@H]2c1ccccc1 | -142
9 | CC1(C)CC(=O)c2cnc3nc(N4CCOCC4)nc(O)c3c2C1 | 1.21
10 | O=C(CSC1CCc2ccccc2NC1=O)NC1CC1 (configuration not stated) | 6.58
11 | CCOc1ccc(Cl)cc1CNCCCn1ccnc1 | 1.36
12 | Cn1cc(CN2C[C@@H]3COC[C@]3(COc3ccc(C#N)cn3)C2)cn1 | -11.3
13 | Cn1cc(C[C@H]2[C@@H](O)CCN2C(=O)C2CC=CC2)cn1 | 5.6
14 | NC(=O)c1c(-c2ccc(Cl)cc2Cl)csc1NC(=O)CCCC(=O)O | 5.97
15 | c1ccc(CO[C@H]2CN(c3ncccn3)C[C@@]23CCCO3)cc1 | -6.11
16 | CNC(=O)C1CN(c2cc(C)ncn2)CCN1Cc1ccccc1 (configuration not stated) | 10
17 | Cc1ccnn1CCNC(=O)c1cnc(N(C)C)nc1 | 2.24
18 | COc1ccc(F)cc1C(=O)N(C)[C@@H]1CC[C@@H](O)[C@@H]1O | 7.81
19 | Cc1cccc(C2CCN(S(=O)(=O)c3cn(C)cn3)CC2)n1 | -20.2
20 | c1cncc(CC2CN(c3cccnc3)CCO2)c1 (configuration not stated) | -0.41
21 | NC(=O)CN1CCC(c2cncc(-c3cccc(Cl)c3)n2)CC1 | -26.4
22 | COc1ccccc1[S+]([O-])CC(=O)NCc1cc(F)cc(F)c1 (configuration not stated) | 24.3
23 | CNS(=O)(=O)c1cccc(S(=O)(=O)Nc2ncc(C)s2)c1 | -4.79

Row | Structure (SMILES) | cytotoxicity at 10 µM [%]
24 | OC1(CNc2ccc(Br)cn2)CCSCC1 | 5.63
25 | COCCNC(=O)NCc1ccc(-n2ccc(C(F)(F)F)n2)cc1 | -7.29
26 | CCSCc1ccc(C(=O)N2CCCN(CC(N)=O)CC2)cc1 | 10.5
27 | OCCN1CCC(CNCc2cn(-c3ccccc3)nn2)CC1 | 0.03
28 | CN(CC(N)=O)Cc1cc(Cl)cc2cccnc12 | 6.37
29 | CC(C)Sc1ccc(N2CCN(Cc3ccccn3)CC2)nn1 | 2.11
30 | COc1cccc(-c2cc(NCc3cscn3)n(C)n2)c1 | 3.69
31 | CC(Cn1cccn1)NC(=O)C1=Cc2ccccc2OC1 (configuration not stated) | 2.86
32 | Cc1noc(C)c1CS(=O)(=O)CC(=O)NCCc1cccs1 | -1.6
33 | Cc1nnc2n1CCN(C(=O)c1cnc3c(cnn3C(C)C)c1)C2 | -6.69
34 | CCCN1CCCN(C(=O)Nc2ccc3c(c2)OCO3)CC1 | -4.92
35 | O=C(NCc1ccccc1OCCO)Nc1ccc2c(c1)CCC2 | 9.46
36 | CSCC(C)(O)CNC(=O)c1cc(F)ccc1Br (configuration not stated) | -5.41
37 | COC(=O)N1CCN(Cc2csc(-c3ncccn3)n2)CC1 | -7.53
38 | CC(C)c1cnc(CN(C)C2CCN(CCc3ccccn3)C2)o1 (configuration not stated) | 2.37
39 | CCC(CC)NC(=O)NCc1ccnc(-n2ccnc2C)c1 | -1.21
40 | c1coc(CNc2nnc(Cc3ccsc3)o2)c1 | -2.28
41 | CC(NC(=O)COC1CCCC1)c1nc(-c2ccccc2)c[nH]1 (configuration not stated) | 4.24
42 | CN(C)c1nccc(CNS(=O)(=O)c2cc(Cl)cc(Cl)c2)n1 | -138
43 | CCc1cnc(CN2C(=O)CC3(CCSC3)C2=O)o1 (configuration not stated) | -9.36
44 | Cc1cc(CS(=O)(=O)C(C)c2ccc(F)cc2)on1 (configuration not stated) | -0.0986
45 | Cc1ccccc1CNCC(O)c1ccc(OC(C)C)cc1 (configuration not stated) | -6.17
46 | CC(c1ccccn1)N(C)C(=O)NCCn1c(=O)oc2ccccc21 (configuration not stated) | -6.37

Row | Structure (SMILES) | cytotoxicity at 10 µM [%]
47 | Cc1cccc(C(=O)Nc2c(C(N)=O)n[nH]c2C)c1C | -1.49
48 | O=C(c1ccc(=O)[nH]n1)N1CCC(CN2CCOCC2)CC1 | 4.13
49 | COCc1noc(CCC(=O)c2ccc3c(c2)OCCO3)n1 | 0.923
50 | COc1ccc(C)cc1NC(=O)CNc1ccn(CC(N)=O)n1 | -8.28
51 | CS(=O)(=O)NCC(=O)NC(Cc1ccccc1)C1CCCC1 (configuration not stated) | 0.69
52 | Cc1cc(N2CCC(NC(=O)CCc3cnn(C)c3)CC2)nc(C)n1 | -2.01
53 | CC(NC(=O)COc1ccccc1Cl)c1nnc2n1CCC2 (configuration not stated) | -6
54 | COc1ccc(C)cc1C(C)NCc1cccn1C (configuration not stated) | -5.89
55 | CC(=O)N(C)Cc1ccc(OCc2cccs2)cc1 | 12.4
56 | CC1CCN(C(=O)CSCc2nc(C3CC3)no2)CC1 | 1.26
57 | Cn1ncnc1NCc1ccc(F)cc1 | 0.361
58 | CC(C)c1nsc(NC2CCOC3(CCCC3)C2)n1 (configuration not stated) | 8.83
59 | Nc1cc2c(nn1)CCN(C(=O)c1ccc(-c3ccco3)[nH]c1=O)C2 | -3.73
60 | Cc1cc(F)c(S(=O)(=O)N(C)CCn2cccn2)cc1F | 0.532
61 | Cc1noc(C)c1C[S+]([O-])Cc1cn2cccc(C)c2n1 (configuration not stated) | 2.14
62 | NCC(c1ccccc1)N1CCc2sccc2C1 (configuration not stated) | 1.88
63 | CC(C)n1cc(CN2CCCN(C(=O)c3nccnc3N)CC2)cn1 | 7.13
64 | CC(Oc1ccccc1C(F)(F)F)C(=O)NCCC(=O)N(C)C (configuration not stated) | -4.25
65 | COc1nc2c(cc1C(=O)NC(C)Cc1cnccn1)CCC2 (configuration not stated) | -135
66 | CC(C)(N)c1cn([C@@H]2c3ccccc3C3(CCNCC3)[C@H]2O)nn1 | -4.67
67 | O=C(Cn1ccc(=O)cc1)NCc1ccc2sccc2c1 | 0.592
68 | COc1cccc(-n2cc(-c3ccnc(NC(CO)C(C)C)n3)cn2)c1 (configuration not stated) | 2.74
69 | Cc1cccc2c1nc(COCC(=O)O)n2-c1cnc(N)cn1 | 0.238

Row | Structure (SMILES) | cytotoxicity at 10 µM [%]
70 | COCCCC1CCCCN1S(=O)(=O)c1cccc(C#N)c1 (configuration not stated) | -133
71 | CC(C)(CN1CCC2(CCCNC2)C1)N1CCOCC1 (configuration not stated) | -141
72 | NC(=O)c1ccc(N2CCN(Cc3cccc4nsnc34)CC2)nc1 | 34.1
73 | Cc1c(NC(=O)NC2CCOCC2)cccc1C(=O)N1CCCC1 | 12
74 | CN(Cc1nc(-c2cccnc2)no1)C(=O)c1c2c(nn1C)CCCC2 | 7.54
75 | CSCc1ccc(N(C)CC2CCCN(C(C)C)C2)nc1 (configuration not stated) | -128
76 | CC(=O)NCCC1CCCCN1S(=O)(=O)c1cccc(F)c1 (configuration not stated) | -155
77 | CCCn1ncnc1C(C)NC(=O)C1CCN(CC(N)=O)CC1 (configuration not stated) | -140
78 | CN(CCc1ccccc1)c1cnn(CC2COCCO2)c(=O)c1 (configuration not stated) | -10.3
79 | COC(=O)CNC(=O)CC1COc2ccc(C(=O)N(C)C)cc2N1C (configuration not stated) | -8.8
80 | CCCC1(CO)CCCN(C(=O)CNC(N)=O)C1 (configuration not stated) | 0.83
81 | O=C1NCCN(Cc2ccccc2)C1CC(=O)N1CCc2n[nH]cc2C1 (configuration not stated) | -6.73
82 | CCCn1ncc(-c2nc3c(cnn3CC)[nH]2)c1C | 4.05
83 | CN(C)c1ccc(CN2CCC(C(O)Cc3ccccc3)CC2)cn1 (configuration not stated) | -1.29
84 | CCc1c(C)nn(CCNC(=O)c2cc(C3CC3)n[nH]2)c1C | -12.1
85 | c1ccc(Cc2nc(CNC3CCOC4(CCOCC4)C3)no2)cc1 (configuration not stated) | -10.6
86 | O=S1(=O)C[C@@H]2[C@H](C1)N(Cc1nc3ccccc3[nH]1)CCN2CC1CC1 | -133
87 | N#Cc1c(C2CC2)cc(-c2ccc(F)c(F)c2)nc1N | -5.73
88 | COc1cccc(-c2n[nH]cc2C(=O)NC(C)c2nc(C(C)C)no2)c1 (configuration not stated) | -2.75
89 | CCc1c(C)nn(CCNC(=O)C2CCCN(C(=O)N(C)C)C2)c1C (configuration not stated) | -4.42
90 | CC(C)c1cc(NC(=O)c2ccc([S+]([O-])C(C)C)cc2)[nH]n1 (configuration not stated) | -7.52
91 | c1ccc(-c2nnc(CN3CCCC3Cn3cncn3)o2)cc1 (configuration not stated) | -7.42
92 | Cc1cccc(OCCNC(=O)CN2CCN(C)CC2C)c1 (configuration not stated) | -2.66

Row | Structure (SMILES) | cytotoxicity at 10 µM [%]
93 | CN(Cc1ccc(N(C)C)cc1)C(=O)c1cc2c([nH]c1=O)CCCC2=O | -3.34
94 | COc1ccc(CCN(C)C2CCCN(Cc3noc(C)n3)C2)cc1 (configuration not stated) | -4.59
95 | c1ccc2oc(N3CCCC3Cn3cncn3)nc2c1 (configuration not stated) | -14.4
96 | COc1cc(C)nc(N2CCN(C(=O)c3ccn(C)c(=O)c3)CC2)n1 | -12.8
97 | CCNc1cc2c(nn1)CCN(C(=O)Cc1ccc(C)nc1)C2 | -3.63
98 | O=C(Nc1ccncc1)N(CCO)Cc1ccsc1 | -3.98
99 | c1ccc(-c2nc(CN3CCCCC3Cn3cncn3)co2)cc1 (configuration not stated) | -14.4
100 | Cc1cc(C(=O)N2CCCC(n3cncn3)C2)c(C)n1CC1CC1 (configuration not stated) | 2.37
101 | CCn1cnnc1C1CCN(C(=O)COc2ccccc2OC)CC1 | -4.41
102 | Cc1cccc(CN2C(=O)CCC23CCN(C(=O)NC(C)C)CC3)n1 | 5
103 | CN(C)C(=O)N1CCc2onc(C(=O)Nc3cccnc3)c2C1 | 4.85
104 | O=C1[C@H]2CN(Cc3nccs3)C[C@H]2CN1c1cncnc1 | -81.9
105 | CCN(CC)CC1CN(Cc2nccs2)Cc2nccn2C1 (configuration not stated) | 1.13
106 | CN1C(=O)CC(c2ccccc2)C12CCN(CC1CC1)CC2 (configuration not stated) | -1.95
107 | CO[C@H]1CC[C@H]2[C@H]1OCCN2Cc1ccc(F)cc1 | 7.34
108 | Cc1cccc(CN2CC[C@@H]3[C@@H]2CCN3C(=O)c2cc(C)on2)n1 | -0.762
109 | O=C(CC1CCCC1)N1CCC2(CCN2Cc2ccc(F)cc2)C1 (configuration not stated) | -5.66
110 | Cc1nnsc1CN1C[C@H]2CC[C@@H](C1)N(Cc1c(C)noc1C)C2=O | -4.56
111 | CCN1C(=O)CCC12CCC(NC(=O)c1cnccn1)CC2 (configuration not stated) | -2.42
112 | O=C(NC1CCC2(CCC(=O)N2CC2CC2)CC1)c1cnccn1 (configuration not stated) | 0.729
